EBI2 antag: blocks human EBI2 receptor beta-arrestin signaling | P32249 | EBI2 beta-arrestin recruitment, luminescence, 7a,25-OHC stimulated | inhibition, % at 5 µM | actives 0.81% (n = 360,000); in the data active = inhibition above about 38%;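 also: enzyme fragment complementation signal reports receptor beta-arrestin coupling in cells; 0% = agonist plus DMSO wells and 100% = wells without agonist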
CCR6 antagonist: antagonists of human CCR6 receptor; P51684; CHO-K1 CCR6 PathHunter beta-arrestin, luminescence, CCL20-stimulated; inhibition, % at 20 µM; actives 0.49% (n = 340,000);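 active = compounds whose inhibition of the agonist-driven luminescence signal at 20 µM reaches about 50%, limit read from the data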;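 also: cells stimulated with CCL20 at 14 nM final; plate controls were DMSO with CCL20 for no effect and DMSO without agonist for full effect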
Target sequence (P51684 whole entry, looked up): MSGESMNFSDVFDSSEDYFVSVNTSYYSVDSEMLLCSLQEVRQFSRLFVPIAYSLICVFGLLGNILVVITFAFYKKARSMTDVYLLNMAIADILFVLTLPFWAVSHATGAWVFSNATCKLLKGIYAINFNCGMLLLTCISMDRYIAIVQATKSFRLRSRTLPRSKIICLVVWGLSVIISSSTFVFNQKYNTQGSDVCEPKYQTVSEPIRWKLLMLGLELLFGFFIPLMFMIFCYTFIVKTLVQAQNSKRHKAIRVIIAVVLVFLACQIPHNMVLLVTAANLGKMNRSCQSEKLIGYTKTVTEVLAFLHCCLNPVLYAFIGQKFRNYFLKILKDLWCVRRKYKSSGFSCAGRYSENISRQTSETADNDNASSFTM
APJ antag: blocks the human apelin receptor APJ. P35414. actives 0.32% (n = 330,000). CHO-K1 APJ beta-arrestin complementation, luminescence. inhibition, % at 20 µM;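 active = inhibition above about 40% at 20 µM, limit read from the data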;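 also: cells challenged with 10 nM apelin-13 agonist together with compound; plate controls were apelin-13 plus DMSO wells for no effect and DMSO wells lacking apelin-13 for full effect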
APJ agonist: APJ receptor agonism; CHO-K1 APJ PathHunter beta-arrestin, luminescence; 0% DMSO wells, 100% apelin; activation, % at 20 µM; actives 0.11% (n = 330,000);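 active = activation more than six SD over the plate average, tested at 20 µM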;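 also: 0% = DMSO alone and 100% = apelin-13 at 10 nM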
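Test system: CHO-K1 APJ beta-arrestin complementation cell line. Amount: cell density 1000 per well. Controls: DMSO negative, 10 nM Apelin-13 positive. Signal: luminescent beta-gal fragment complementation, chemiluminescent substrate. Read-out basis: agonist-driven arrestin binding to APJ. Timing: compound stimulation 90 min at 25 °C, detection 60 min.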
CXCR6 block: blocks human CXCR6 beta-arrestin recruitment | O00574 | CHO-K1 PathHunter CXCR6 beta-arrestin, luminescence | inhibition, % at 20 µM | actives 0.36% (n = 360,000); in the data active = inhibition above about 34%, passing the limit was not always enough;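 also: antagonist mode with CXCL16 agonist at 10 nM final; 0% = 10 nM CXCL16 with DMSO and 100% = unstimulated wells without agonist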
EBI2 antag conf: EBI2 (human) antagonism, single concentration confirmation | EBI2 beta-arrestin luminescence, 7a,25-OHC antagonism | inhibition, % at 5 µM | shares compounds with EBI2 antag | actives 29% (n = 2,400);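 active = inhibition of at least 50%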
EBI2 agonist: counter-screen for EBI2 antagonists: EBI2 agonist activity; EBI2-expressing cells, agonist mode, luminescence, 60 min; 0% vehicle, 100% 7α,25-dihydroxycholesterol control; activation, % at 5 µM; 2,400 tested, under 10 active; shares compounds with EBI2 antag;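 active = activation of at least 50%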
bGal cs: inhibits E. coli beta-galactosidase, counter-screen for EBI2 antagonists; shares compounds with EBI2 antag; purified beta-galactosidase, luminescent Galacton Star, 15 min; inhibition, % at 5 µM; actives 1% (n = 2,400); AID 652176;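 active = replicate-average signal at least 3 plate SD below neutral wells, shown as high inhibition, flagging enzyme-inhibiting false positives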;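 also: 0% = DMSO wells with enzyme and 100% = wells lacking enzyme; higher means stronger loss of beta-gal luminescence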
Active calls of the source: *; / = no result shown. A selection: hits, their analogues and other compounds. The true share with any hit is near 1.5%.

SMILES | EBI2 antag | CCR6 antagonist | APJ antag | APJ agonist | CXCR6 block | EBI2 antag conf | EBI2 agonist | bGal cs
COc1ccc(CCN2CC(C(=O)N(C)Cc3ccccn3)CCC2=O)cc1 (stereo unspecified) | 8.9 | / | / | / | -4.7 | / | / | /
N#Cc1cnc(Oc2ccc(Cl)cc2)nc1N | 47.3* | 0.7 | -17.9 | -1.4 | 1.4 | 0.1 | -1.0 | -13.6
CSCCC(NC(=O)OCc1ccccc1)C(=O)NCc1cccnc1 (stereo unspecified) | 0.7 | 7.7 | 24.6 | -3.0 | -2.4 | / | / | /
CCN(CC(=O)NCc1ccc(Cl)cc1)C(=O)/C=C/c1ccco1 | -7.3 | 2.1 | 7.6 | -0.7 | -1.7 | / | / | /
C=C(C)C1Cc2c(C)nn(-c3ccccc3)c2C1 (stereo unspecified) | -10.3 | 25.1 | 12.8 | -3.1 | -5.8 | / | / | /
CSc1ccc(/C=C/C(=O)c2ccc(NC(=O)C(C)C)cc2)cc1 | 74.9* | 7.5 | -2.7 | -1.4 | 13.0 | 65.8* | -1.0 | -6.4
O=C(NCCc1ccccc1)c1cccs1 | 1.8 | 3.8 | -2.5 | -4.7 | 2.6 | / | / | /
N#Cc1nc(Cc2cccc3ccccc23)oc1NCc1ccc(F)cc1 | 45.4* | 1.2 | 7.3 | 0.0 | 2.8 | 24.9 | -2.0 | -5.3
N#Cc1c(Nc2ccccc2)[n+]([O-])c2ccc(Cl)cc2[n+]1[O-] | -10.9 | -2.8 | / | / | 21.9 | / | / | /
CN(C)C(=O)CCc1ccc2c3c([nH]c2c1)[C@]1(CCc2ccccc2)[C@@H](C(=O)N2CCCCC2)C[C@H](CC(=O)NCc2cccc(C(F)(F)F)c2)C(=O)N1CC3 | 42.4* | 13.9 | / | / | 8.6 | 33.2 | -1.2 | -22.7
Cc1nc2ncnn2c(C)c1Cc1cccc(C(F)(F)F)c1 | -5.8 | 3.7 | 3.1 | 2.9 | 5.1 | / | / | /
COc1cccc(N2CCN(C(=O)c3cc(-c4ccc(F)cc4)[nH]c3C)CC2)c1 | 88.6* | -6.2 | -2.0 | -1.2 | -4.3 | 69.0* | -1.1 | -13.6
O=C(CSc1ccc(Cl)cc1)N1CCN(c2ccc([N+](=O)[O-])cc2Cl)CC1 | 83.7* | 13.0 | 7.3 | -6.1 | -7.0 | 37.5 | -1.2 | -10.8
O=C(CCN=C1NS(=O)(=O)c2ccccc21)Nc1ccc(F)cc1Cl | -9.7 | -0.3 | 10.8 | -1.3 | 2.4 | / | / | /
O=C(Nc1nc(-c2ccc(Oc3ccccc3)cc2)cs1)C1=COCCO1 | 73.7* | 9.2 | 7.4 | -1.5 | -9.6 | 31.9 | -1.0 | 8.4
O=C(CCl)c1ccc2c(c1)CCN2C(=O)C1CC1 | / | / | 27.5 | 0.1 | / | / | / | /
CCOC(=O)N1CCN(C(=O)c2cc3c(s2)-c2c(C)cccc2OC3)CC1 | 90.8* | 12.2 | 16.1 | -2.0 | -3.9 | 87.1* | 1.0 | -6.2
CCc1ccc2oc(C(=O)N3CCN(c4ccc(OC)cc4)CC3)cc(=O)c2c1 | 91.2* | 10.8 | 14.8 | -2.0 | -0.3 | 83.2* | 2.8 | 3.3
CSc1ccc(/C=N/NC(=O)CN2CCN(Cc3ccc(Cl)cc3)CC2)cc1 | 50.0* | -2.9 | 2.1 | -3.2 | -12.0 | 34.0 | -0.8 | -9.7
CCOC(=O)CN1CCC(c2cc(-c3ccc(Cl)cc3)n[nH]2)CC1 | 39.9* | 9.9 | 10.0 | -0.4 | 3.9 | 36.7 | -2.0 | -5.4
NS(=O)(=O)c1ccc(CCNC(=O)C2CCN(S(=O)(=O)c3ccc(Br)s3)CC2)cc1 | -6.6 | 13.3 | 1.7 | -2.4 | -7.0 | / | / | /
CCOc1ccc(-c2nc(N)ncc2Oc2cccc(OC)c2)c(O)c1 | 47.1* | -2.6 | 1.1 | -1.3 | 1.5 | 38.1 | 2.3 | 3.7
Cc1ccc(C(=O)COC(=O)CN2C(=O)C3C4CCC(C4)C3C2=O)cc1C (stereo unspecified) | 4.5 | -5.5 | 8.5 | -7.0 | 0.4 | / | / | /
COc1cc2oc(=O)cc(CN(Cc3ccccc3)Cc3ccccc3)c2cc1Cl | 45.1* | / | / | / | 11.7 | 37.9 | -0.6 | -1.8
O=C(N/N=C/c1cccc(OCc2ccccc2)c1)c1ccc(Br)cc1 | 36.5* | 1.6 | -14.4 | 0.2 | -9.3 | 23.2 | 0.8 | 6.4
